Data from ChEMBL document CHEMBL5058577, “EUbOPEN Chemogenomics Library 2 (Multiplex)” (2022).

System: U2OS
Assay: Multiplex assay against U2OS
Format: toxicity, cell-based
Details: human
How it was run: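 Tubulin, mitochondrial-mass and membrane-permeability phenotypes are per cents of healthy-nucleus cells. Cells were gated by CellPathfinder machine learning into Hoechst high-intensity objects or normal cells, normal cells into healthy, pyknosed or fragmented nuclei, and pyknosed cells into mitotic or apoptotic. Before that, live cells stained at seeding with Hoechst33342, BioTracker Green Microtubule Cytoskeleton Dye, MitoTracker Red and Annexin V Alexa Fluor 680 were imaged on a CQ1 microscope at 37°C and 5% CO2 after compound addition.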

[1] = 12 h, 1 µM, compound concentration 1 uM, replicate 1
[2] = 12 h, 1 µM, compound concentration 1 uM, replicate 2
[3] = 12 h, 10 µM, compound concentration 10 uM, replicate 1
[4] = 12 h, 10 µM, compound concentration 10 uM, replicate 2
[5] = 24 h, 1 µM, compound concentration 1 uM, replicate 1
[6] = 24 h, 1 µM, compound concentration 1 uM, replicate 2
[7] = 24 h, 10 µM, compound concentration 10 uM, replicate 1
[8] = 24 h, 10 µM, compound concentration 10 uM, replicate 2
[9] = 48 h, 1 µM, compound concentration 1 uM, replicate 1
[10] = 48 h, 1 µM, compound concentration 1 uM, replicate 2
[11] = 48 h, 10 µM, compound concentration 10 uM, replicate 1
[12] = 48 h, 10 µM, compound concentration 10 uM, replicate 2

## CCCN1CCC[C@@H]2Cc3n[nH]cc3C[C@H]21.Cl [QUINPIROLE HYDROCHLORIDE]
[1]
  Population Apoptotic (%): 71%
  Population Fragmented Nuclei (%): 31%
  Population Healthy Nuclei (%): 60%
  Population Hoechst High Intensity Objects (%): 2%
  Population Membrane Permeable-Phenotype (%): 7%
  Population Mitochondria Different-Phenotype (%): 1%
  Population Mitotic Cells (%): 28%
  Population Normal (%): 97%
  Population Pyknosed Nuclei (%): 8%
  Population Tubulin-Different-Phenotype (%): 3%
  Total Cell Count: 265
[2]
  Population Apoptotic (%): 61%
  Population Fragmented Nuclei (%): 21%
  Population Healthy Nuclei (%): 67%
  Population Hoechst High Intensity Objects (%): 0%
  Population Membrane Permeable-Phenotype (%): 2%
  Population Mitotic Cells (%): 38%
  Population Normal (%): 100%
  Population Pyknosed Nuclei (%): 11%
  Population Tubulin-Different-Phenotype (%): 2%
  Total Cell Count: 118
[3]
  Population Apoptotic (%): 58%
  Population Fragmented Nuclei (%): 19%
  Population Healthy Nuclei (%): 72%
  Population Hoechst High Intensity Objects (%): 1%
  Population Membrane Permeable-Phenotype (%): 2%
  Population Mitochondria Different-Phenotype (%): 0%
  Population Mitotic Cells (%): 41%
  Population Normal (%): 98%
  Population Pyknosed Nuclei (%): 7%
  Population Tubulin-Different-Phenotype (%): 1%
  Total Cell Count: 228
[4]
  Population Apoptotic (%): 100%
  Population Fragmented Nuclei (%): 9%
  Population Healthy Nuclei (%): 85%
  Population Hoechst High Intensity Objects (%): 2%
  Population Membrane Permeable-Phenotype (%): 6%
  Population Mitochondria Different-Phenotype (%): 5%
  Population Mitotic Cells (%): 0%
  Population Normal (%): 97%
  Population Pyknosed Nuclei (%): 4%
  Population Tubulin-Different-Phenotype (%): 2%
  Total Cell Count: 126
[5]
  Population Apoptotic (%): 68%
  Population Fragmented Nuclei (%): 27%
  Population Healthy Nuclei (%): 64%
  Population Hoechst High Intensity Objects (%): 1%
  Population Membrane Permeable-Phenotype (%): 4%
  Population Mitochondria Different-Phenotype (%): 3%
  Population Mitotic Cells (%): 31%
  Population Normal (%): 98%
  Population Pyknosed Nuclei (%): 7%
  Population Tubulin-Different-Phenotype (%): 3%
  Total Cell Count: 299
[6]
  Population Apoptotic (%): 77%
  Population Fragmented Nuclei (%): 18%
  Population Healthy Nuclei (%): 68%
  Population Hoechst High Intensity Objects (%): 0%
  Population Mitochondria Different-Phenotype (%): 4%
  Population Mitotic Cells (%): 22%
  Population Normal (%): 100%
  Population Pyknosed Nuclei (%): 13%
  Population Tubulin-Different-Phenotype (%): 4%
  Total Cell Count: 138
[7]
  Population Apoptotic (%): 88%
  Population Fragmented Nuclei (%): 13%
  Population Healthy Nuclei (%): 80%
  Population Hoechst High Intensity Objects (%): 2%
  Population Membrane Permeable-Phenotype (%): 2%
  Population Mitochondria Different-Phenotype (%): 0%
  Population Mitotic Cells (%): 11%
  Population Normal (%): 97%
  Population Pyknosed Nuclei (%): 6%
  Population Tubulin-Different-Phenotype (%): 1%
  Total Cell Count: 281
[8]
  Population Apoptotic (%): 92%
  Population Fragmented Nuclei (%): 9%
  Population Healthy Nuclei (%): 82%
  Population Hoechst High Intensity Objects (%): 0%
  Population Membrane Permeable-Phenotype (%): 0%
  Population Mitochondria Different-Phenotype (%): 1%
  Population Mitotic Cells (%): 7%
  Population Normal (%): 99%
  Population Pyknosed Nuclei (%): 8%
  Population Tubulin-Different-Phenotype (%): 0%
  Total Cell Count: 163
[9]
  Population Apoptotic (%): 75%
  Population Fragmented Nuclei (%): 19%
  Population Healthy Nuclei (%): 74%
  Population Hoechst High Intensity Objects (%): 1%
  Population Membrane Permeable-Phenotype (%): 4%
  Population Mitochondria Different-Phenotype (%): 1%
  Population Mitotic Cells (%): 25%
  Population Normal (%): 98%
  Population Pyknosed Nuclei (%): 6%
  Population Tubulin-Different-Phenotype (%): 2%
  Total Cell Count: 425
[10]
  Population Apoptotic (%): 78%
  Population Fragmented Nuclei (%): 17%
  Population Healthy Nuclei (%): 69%
  Population Hoechst High Intensity Objects (%): 3%
  Population Mitochondria Different-Phenotype (%): 5%
  Population Mitotic Cells (%): 21%
  Population Normal (%): 96%
  Population Pyknosed Nuclei (%): 13%
  Total Cell Count: 180
[11]
  Population Apoptotic (%): 86%
  Population Fragmented Nuclei (%): 11%
  Population Healthy Nuclei (%): 78%
  Population Hoechst High Intensity Objects (%): 3%
  Population Membrane Permeable-Phenotype (%): 4%
  Population Mitochondria Different-Phenotype (%): 1%
  Population Mitotic Cells (%): 13%
  Population Normal (%): 96%
  Population Pyknosed Nuclei (%): 9%
  Population Tubulin-Different-Phenotype (%): 3%
  Total Cell Count: 386
[12]
  Population Apoptotic (%): 91%
  Population Fragmented Nuclei (%): 12%
  Population Hoechst High Intensity Objects (%): 1%
  Population Membrane Permeable-Phenotype (%): 6%
  Population Mitochondria Different-Phenotype (%): 4%
  Population Mitotic Cells (%): 8%
  Population Normal (%): 98%
  Population Tubulin-Different-Phenotype (%): 2%
  Total Cell Count: 251
